Experimental data reported in ChEMBL document CHEMBL3244063, “Pharmacology on rat ileum of certain 2-substituted 3-(dimethylamino)-5,6-dimethoxyindenes related to 5,6-(methylenedioxy)indene calcium antagonists” (1978).
Activity calls are given as the source filed them. The rule behind the calls is not given here.

Experiments:
Heart = test: Positive inotropic activity in perfused rabbit heart assessed as increase in force of contraction at 10^-6 M relative to control; format: functional, Oryctolagus cuniculus
Rattus norvegicus [1] = organism: Rattus norvegicus; test: Antagonist activity at calcium channel in albino rat ileum assessed as inhibition of PGF-2alpha-induced spasmogenic action by measuring contraction of ileum at 10^-3 M preincubated for 3 mins followed by PGF-2alpha induction (reference value: 76 +/- 4%); format: tissue-based; parameters: scale not given: the % may be the effect or the level left
Rattus norvegicus [2] = organism: Rattus norvegicus; test: Antagonist activity at calcium channel in albino rat ileum assessed as inhibition of acetylcholine-induced spasmogenic action by measuring contraction of ileum at 10^-3 acetylcholine induction (reference value: 80 +/- 5%); format: tissue-based; parameters: scale not given: the % may be the effect or the level left
Rattus norvegicus [3] = organism: Rattus norvegicus; test: Agonist activity at calcium channel in albino rat ileum assessed as induction of spasmogenic action by measuring contraction of ileum at 10^-6 to 10^-5 M measured for 3 mins; format: tissue-based
Procedure, shortened: (§1)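 Isolated rat ileum strips in an organ bath, with a separate strip for each compound and concentration. A control contraction to PGF2α (3 × 10⁻⁷ M bath) or acetylcholine (10⁻⁶ M bath) is recorded, and the bath is washed three times. Contraction during the 3-min test-compound incubation, before spasmogen is added, is expressed as percent of the control spasmogen response. Mean ± SEM of four experiments.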

Rattus norvegicus [4] = organism: Rattus norvegicus; test: Agonist activity at calcium channel in albino rat ileum assessed as induction of spasmogenic action by measuring contraction of ileum at 10^-3 M measured for 3 mins relative to PGF-2alpha; format: tissue-based; procedure, shortened: as §1
Rattus norvegicus [5] = organism: Rattus norvegicus; test: Antagonist activity at calcium channel in albino rat ileum assessed as inhibition of PGF-2alpha-induced spasmogenic action by measuring contraction of ileum at 10^-4 M preincubated for 3 mins followed by PGF-2alpha induction (reference value: 76 +/- 4%); format: tissue-based; parameters: scale not given: the % may be the effect or the level left
Rattus norvegicus [6] = organism: Rattus norvegicus; test: Agonist activity at calcium channel in albino rat ileum assessed as induction of spasmogenic action by measuring contraction of ileum at 10^-3 M measured for 3 mins relative to acetylcholine; format: tissue-based; procedure, shortened: as §1
Rattus norvegicus [7] = organism: Rattus norvegicus; test: Antagonist activity at calcium channel in albino rat ileum assessed as inhibition of PGF-2alpha-induced spasmogenic action by measuring contraction of ileum at 10^-6 M preincubated for 3 mins followed by PGF-2alpha induction (reference value: 76 +/- 4%); format: tissue-based; parameters: scale not given: the % may be the effect or the level left
Rattus norvegicus [8] = organism: Rattus norvegicus; test: Antagonist activity at calcium channel in albino rat ileum assessed as inhibition of acetylcholine-induced spasmogenic action by measuring contraction of ileum at 10^-4 acetylcholine induction (reference value: 80 +/- 5%); format: tissue-based; parameters: scale not given: the % may be the effect or the level left
Rattus norvegicus [9] = organism: Rattus norvegicus; test: Agonist activity at calcium channel in albino rat ileum assessed as induction of spasmogenic action by measuring contraction of ileum at 10^-4 M measured for 3 mins relative to acetylcholine; format: tissue-based; procedure, shortened: as §1
Rattus norvegicus [10] = organism: Rattus norvegicus; test: Antagonist activity at calcium channel in albino rat ileum assessed as inhibition of acetylcholine-induced spasmogenic action by measuring contraction of ileum at 10^-5 acetylcholine induction (reference value: 80 +/- 5%); format: tissue-based; parameters: scale not given: the % may be the effect or the level left
Rattus norvegicus [11] = organism: Rattus norvegicus; test: Antagonist activity at calcium channel in albino rat ileum assessed as inhibition of acetylcholine-induced spasmogenic action by measuring contraction of ileum at 10^-6 acetylcholine induction (reference value: 80 +/- 5%); format: tissue-based; parameters: scale not given: the % may be the effect or the level left
Rattus norvegicus [12] = organism: Rattus norvegicus; test: Antagonist activity at calcium channel in albino rat ileum assessed as inhibition of PGF-2alpha-induced spasmogenic action by measuring contraction of ileum at 10^-5 M preincubated for 3 mins followed by PGF-2alpha induction (reference value: 76 +/- 4%); format: tissue-based; parameters: scale not given: the % may be the effect or the level left
Rattus norvegicus [13] = organism: Rattus norvegicus; test: Agonist activity at calcium channel in albino rat ileum assessed as induction of spasmogenic action by measuring contraction of ileum at 10^-4 M measured for 3 mins relative to PGF-2alpha; format: tissue-based; procedure, shortened: as §1

| SMILES | Activity (Heart) | Activity (Rattus norvegicus [1]) | Activity (Rattus norvegicus [2]) | Activity (Rattus norvegicus [3]) | Activity (Rattus norvegicus [4]) | Activity (Rattus norvegicus [5]) | Activity (Rattus norvegicus [6]) | Activity (Rattus norvegicus [7]) | Activity (Rattus norvegicus [8]) | Activity (Rattus norvegicus [9]) | Activity (Rattus norvegicus [10]) | Activity (Rattus norvegicus [11]) | Activity (Rattus norvegicus [12]) | Activity (Rattus norvegicus [13]) |
| --- | --- | --- | --- | --- | --- | --- | --- | --- | --- | --- | --- | --- | --- | --- |
| CCCC1=Cc2cc3c(cc2C1N(C)C)OCO3.Cl (stereo not drawn) | 36% |  |  |  |  |  |  |  |  |  |  |  |  |  |
| CCC1=Cc2cc(OC)c(OC)cc2C1N(C)C (stereo not drawn) |  | 62% | 51.3% | inactive | 77.3% | 110% | 45.3% | 98.7% | 91.5% | 28.9% | 105% | 105% | 108% | 74.7% |
| CCCC1=Cc2cc(OC)c(OC)cc2C1N(C)C (stereo not drawn) |  | 49.1% | 56.7% | inactive | 61.7% | 99.7% | 43.6% | 104% | 96.6% | 42.7% | 110% | 104% | 99.3% | 80.7% |
| COc1cc2c(cc1OC)C(N(C)C)C(C)=C2 (stereo not drawn) |  | 124% | 64% | inactive | 119% | 113% | 49.5% | 111% | 94.4% | 20.6% | 113% | 113% | 108% | 59.8% |
| CCCCC1=Cc2cc(OC)c(OC)cc2C1N(C)C (stereo not drawn) |  | 65.2% | 64.3% | inactive | 58.1% | 60.5% | 46.7% | 101% | 78.6% | 25.3% | 108% | 104% | 91.1% | 37.1% |
